# Bioassay records: PubChem BioAssay, several laboratories
# Ba/F3 V617F tox – reduced viability of JAK2V617F-dependent Ba/F3 cells, primary screen, JAK2V617F inhibitor project, cell-based, Ba/F3 EpoR-JAK2V617F, luminescence | ATP luminescence | inhibition, % at 5.6 µM | 220,000 compounds, 1.1% hits;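 active means inhibition above the campaign mean plus 3 SD over all tested compounds, cut at about 24% in these data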;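 further: cytokine-independent growth of Ba/F3 cells driven by EpoR plus mutant JAK2; 0% = DMSO-treated cells and 100% = JAK inhibitor I control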
# b-catenin transl – modulators of beta-catenin nuclear translocation, primary screen, imaging, HeLa cells, immunofluorescence, high-content; nuclear translocation activity, % at 5 µM; 190,000 compounds, 0.3% hits; AID 1665, 2009;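 active means nuclear translocation activity above 50% at 5 µM, with a well cell count of 50 or more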;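 further: per-cell ratio of nuclear to cytoplasmic median beta-catenin stain intensity; plate controls were DMSO negative control for no effect and GSK-3 inhibitor IX positive control for full effect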
#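 Assay system: human HeLa cells, native beta-catenin; doses: 5 µM primary, 0.02–20 µM confirmation; incubation: compound treatment 24 h, 37°C, 5% CO2; technique: fluorescence imaging of beta-catenin antibody stain plus DAPI; measure: % activation, nuclear-to-cytoplasmic median beta-catenin signal ratio per cell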
# MT stabilizer – microtubule stabilizers in HeLa cells, primary screen, imaging, high-content imaging. HeLa tubulin immunostaining HCS, 24 h; share of cells brighter than vehicle mean+2SD. % tubulin-high responders, % at 10 µM. 200,000 compounds, 0.83% hits;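 active means plate Z-score above 3 for both tubulin-high and condensed-nucleus cell shares, with cell loss under 80%, at 10 µM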;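 further: anti alpha tubulin signal scored within the nucleus-defined area of each cell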
# KLF5 inhibitor – KLF5 expression inhibitors, primary screen, DLD-1 cells, luminescence; DLD-1 KLF5 promoter-luciferase reporter; inhibition, % at 5 µM; 290,000 compounds, 0.23% hits;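 active means inhibition above a per-plate limit of that plate's mean compound inhibition plus 3 SD, cut at about 60% in these data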;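 further: 0% = DMSO wells and 100% = LY294002 at 200 µM; higher means less KLF5 promoter-driven luciferase light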
# IEC-6 cytotox – cytotoxicity in IEC-6 intestinal epithelial cells, primary screen, cytotoxicity control for KLF5 inhibitor project, cell-based, luminescence; IEC-6 cytotoxicity, luminescence viability; inhibition, % at 5 µM; 290,000 compounds, 0.78% hits; AID 1825, 2009; in the data active means inhibition above about 22%;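 further: 0% = plate median of test compound wells and 100% = cytotoxic reference compound wells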
# BaF3 tox – parental Ba/F3 cell viability inhibition, counter-screen for JAK2V617F inhibitor project, murine pro-B, CellTiter-Glo luminescence; AID 1486, 2009; 220,000 compounds, 1.1% hits; inhibition, % at 5.6 µM; CellTiter-Glo ATP luminescence;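 active means inhibition above a per-campaign cutoff, the mean inhibition of all tested compounds plus 3 SD, cut at about 27% in these data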;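 further: 0% = DMSO wells and 100% = JAK Inhibitor I control wells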
# BaF3 parental 2 – parental Ba/F3 cell viability inhibition, counter-screen for JAK2V617F inhibitor project, murine pro-B, CellTiter-Glo luminescence; 580 compounds, 31% hits; cells kept alive by added IL-3; inhibition, % at 5.6 µM; AID 1520, 2009; shares compounds with Ba/F3 V617F tox;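 active means cell growth inhibition above the hit limit set in the earlier mutant JAK2 cell screen, cut at about 27% in these data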;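 further: plate controls were DMSO-treated cells for no effect and JAK Inhibitor I control wells for full effect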
# JAK2V617F conf – viability loss in Ba/F3 EpoR-JAK2V617F cells, confirmation, JAK2V617F inhibitor project, cell-based, luminescence, triplicate. shares compounds with Ba/F3 V617F tox. CellTiter-Glo luminescence. inhibition, % at 5.6 µM. 580 compounds, 66% hits;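 active means mean inhibition above the hit cutoff derived in the earlier primary screen, cut at about 25% in these data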;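 further: 0% = DMSO-treated cells and 100% = JAK inhibitor I control wells; higher means lower luminescence from reduced cell ATP and viability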
# * hit, by the source's call; . = no result given. The list is not random: actives were taken first. Their share in the collection is about 2.1%.
SMILES,Ba/F3 V617F tox,b-catenin transl,MT stabilizer,KLF5 inhibitor,IEC-6 cytotox,BaF3 tox,BaF3 parental 2,JAK2V617F conf
O=C(N/N=C/c1cc([N+](=O)[O-])ccc1O)c1cccc2cc[nH]c12,33.9*,-0.4,.,46.4,11.4,3.5,6.5,28.4*
O=C(C1CCCN(Cc2ccccc2Cl)C1)N1CCCCC1 (centres undefined),.,.,.,-30.4,-3.6,.,.,.
Cc1ccc(OCC(O)CNC2CCCC2)c(C)c1 (centres undefined),.,.,.,-50.5,0.9,.,.,.
COc1ccc(-c2cc(C(=O)N/N=C/c3ccc(OC)c(COCC(F)(F)C(F)F)c3)c3ccccc3n2)c(OC)c1,48.8*,-1.2,2.5,-19.1,3.7,4.4,-2.2,6.5
COc1cc2c(cc1OC)C(C)N(C(=O)c1sc(-c3cnccn3)nc1C)CC2 (centres undefined),-1.6,-1.4,.,9.0,4.0,7.7,.,.
CCOc1ccc(NC(=O)CSC(N)=O)cc1,74.5*,-0.8,5.6,-33.2,-8.9,3.7,-5.7,11.9
Cc1c(C(=O)OCC(C)C)[nH]c2c1C(=O)CC(c1cccs1)C2 (centres undefined),24.2*,294.9*,13.3*,36.7,10.6,8.0,58.9*,87.9*
Cc1cc(C(C)(C)C)ccc1OCCCCN1CCCC1,-1.7,7.7,4.1,-0.8,-7.6,7.0,.,.
CN1c2cccc3cccc(c23)N(C)C1(C)C,27.3*,.,1.7,-1.1,4.9,57.6*,.,.
CCn1c(SCC(=O)Nc2ccccc2-c2ccccc2)nnc1-c1ccoc1C,52.2*,-7.2,3.9,-12.8,-2.0,0.8,-2.1,4.7
COCCN(CC(=O)NCC1CCCO1)C(=O)CCC(=O)Nc1cc(C)on1 (centres undefined),34.9*,-1.4,2.1,2.4,-6.2,0.6,-5.5,-8.1
CCOc1ccc(OCCn2c(=S)[nH]c3c(N)ncnc32)cc1,-2.4,-0.5,2.1,-27.4,-8.1,5.6,.,.
O=C(Nc1nc(=O)c2ccccc2s1)c1ccccc1,29.0*,.,3.7,0.1,0.9,15.1,-2.5,-11.6
COc1ccc(/C=N/NC(=O)c2ccn[nH]2)cc1COc1ccc([N+](=O)[O-])c(C)c1,-3.5,0.9,.,-43.5,6.1,2.2,.,.
CN1CCN(c2nc(-c3ccccc3)nc(-c3ccccc3)c2C#N)CC1,1.4,2.4,9.8*,-19.1,-4.2,9.0,.,.
CC(C)NC(=O)/C(=C/c1cn(-c2ccccc2)nc1-c1cccc([N+](=O)[O-])c1)NC(=O)c1ccccc1,-1.8,-2.0,3.5,-10.1,-10.4,1.9,.,.
NC(N)=NN=C1CCCCCCCCCCC1,48.9*,1.8,.,13.1,-6.0,21.5,29.0*,67.6*
O=C(N/N=C/c1ccco1)C1CC1c1ccccc1 (centres undefined),2.7,-0.7,4.3,21.9,5.4,8.2,.,.
COC(=O)c1ccc(NC(=O)C(C)Oc2ccccc2)cc1 (centres undefined),25.9*,-2.7,2.3,-15.3,-3.1,3.9,-6.8,-16.8
COCCNC(=O)c1c[nH]c2ccc(S(=O)(=O)N3CCc4ccccc43)cc2c1=O,66.5*,-0.6,3.4,-0.8,5.7,13.2,83.4*,86.3*
CCCCCCCN(C(=O)CCl)c1cccc(C)c1,6.6,-1.4,4.9,12.8,6.4,10.1,.,.
O=C(CN(C(=O)CNC(=O)c1cccs1)c1ccccc1F)NC1CCCC1,.,.,.,1.5,-5.9,.,.,.
O=C1N=C(N2CCOCC2)S/C1=C\c1ccc(OS(=O)(=O)c2ccccc2)cc1,44.4*,0.5,3.1,-17.4,1.8,11.5,-5.1,-3.0
CC(SCC(=O)NC(C)C1CC2CCC1C2)C(=O)O (centres undefined),-0.9,-1.5,0.5,-42.6,-5.6,3.6,.,.
CCOC(=O)Cn1c(=O)c(-c2ccccc2N)nc2ccccc21,.,-1.1,.,.,.,.,.,.
SMILES,Ba/F3 V617F tox,b-catenin transl,MT stabilizer,KLF5 inhibitor,IEC-6 cytotox,BaF3 tox,BaF3 parental 2,JAK2V617F conf
O=C(CCl)Nc1ccc(N=Nc2ccccc2)cc1,28.2*,.,4.9,-106.9,-5.4,2.0,19.2,94.2*
CCOc1ccc(N2C(=O)CC(Sc3nnnn3-c3ccccc3)C2=O)cc1 (centres undefined),32.8*,-2.5,2.3,-17.3,1.7,2.0,-5.8,6.8
N#C/C(=C\c1ccc(O)c(O)c1)C(=O)NCCCc1ccccc1,55.5*,0.4,4.5,10.8,8.8,4.4,-2.0,87.1*
COc1ccccc1/C=C/C1(C(=O)NC2CCCC2)CC(=O)N1c1ccc(C)cc1 (centres undefined),3.8,17.9,7.4,3.2,-1.0,8.3,.,.
O=C1OCC2=C1C(c1ccc3c(c1)OCO3)Sc1ccccc1N2 (centres undefined),0.6,.,2.0,-14.9,-1.7,7.7,.,.
CCN(C(=O)CSc1ncccc1C(=O)O)C1CCCCC1,0.8,2.5,8.8,-21.4,-1.5,2.0,.,.
Cn1cc(CC(=O)NCCCN2CCCC2=O)c2ccccc21,.,2.0,6.7,.,.,.,.,.
CC(C)c1ccc(NC(=O)Cn2c(=O)oc3ccccc32)cc1,.,.,.,-11.6,-2.0,.,.,.
Cc1ccc(NC2=CC(=O)CC(c3ccc(Cl)cc3)C2)cc1 (centres undefined),1.3,-0.1,4.3,-13.3,-2.0,2.5,.,.
Oc1ccccc1/C=N/Nc1nc2ccccc2o1,43.9*,3.9,.,23.0,9.9,5.8,64.9*,74.5*
N#C/C(=C\c1ccc(O)c(O)c1)S(=O)(=O)c1ccccc1,24.2*,0.6,3.9,-23.4,-1.9,4.4,-5.1,9.6
Cc1onc(-c2ccccc2Cl)c1C(=O)N1CCN(c2ccccc2)CC1,-2.5,0.4,2.3,-5.0,3.5,4.1,.,.
Cc1ccc(C)c(S(=O)(=O)Nc2ccc3scnc3c2)c1,35.2*,.,24.9,16.4,17.4,19.8,16.1,32.6*
Cc1oc2c(O)c(O)ccc2c(=O)c1-c1cnn(-c2ccccc2)c1,45.4*,0.3,7.8,1.4,1.2,-0.1,22.6,99.4*
O=C(/C(=N/N=C/c1ccc(O)c(O)c1)c1ccccc1)c1ccccc1,49.1*,-1.6,4.2,-24.1,-4.0,10.2,9.4,98.8*
Cn1nccc1C(=O)N1CCCC(Nc2ccc(F)cc2)C1 (centres undefined),.,.,.,-22.1,-8.2,.,.,.
Cc1ccc(OCCn2cnc3c(N)ncnc32)cc1,92.6*,0.0,3.0,-2.2,6.5,22.1,81.9*,27.8*
COC(=O)c1ccccc1NC1=C/C(=N\S(=O)(=O)c2cccs2)c2ccccc2C1=O,-1.9,3.6,3.6,13.8,-5.8,5.8,.,.
